Screening results as filed in PubChem.
Neddyl block – inhibitors of human cullin neddylation; P61081+Q13564; TR-FRET cullin neddylation, biochemical; calls only at 25 µM; 0.58% of 360,000 active; AID 651699; in the data active = inhibition above about 36%
NR2E3 ag-1 – NR2E3 (human) agonism; Q9Y5X4; GST-NR2E3/biotin-RetCOR TR-FRET, 1536-well; inhibition of corepressor binding, % at 4.78 µM; 0.12% of 320,000 active;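 active = percent inhibition above the cutoff of mean plus 3 SD of all tested compounds, set per screening campaign, cut at about 20% in these data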;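 note: 0% = DMSO wells and 100% = biotin wells as full block of FRET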
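Test system – NR2E3–RetCOR corepressor complex · Quantity – NR2E3 fusion 1.35 nM · Buffer or medium – Tris pH 7.5 · Incubation – Compound–protein incubation for 5 h at 4 °C · Technique – TR-FRET, Eu(K)-anti-GST donor, streptavidin-D2 acceptor, ex 340, em 617/671 nm · Evaluation – percent inhibition of 671/617 nm emission ratio versus biotin and DMSO controls · Plate – 1536-well format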
PG9 binder – small molecules binding HIV-1 gp120 antibody PG9; TR-FRET gp120-PG9 antibody binding; inhibition, % at 6.7 µM; 0.43% of 360,000 active; AID 624416; in the data active = inhibition above about 8.5%
NR2E3 ag-2 – human photoreceptor-specific nuclear receptor agonism; 0.35% of 360,000 active; CHO-S Gal4-NCOR/VP16-NR2E3 two-hybrid, luciferase; AID 602229; Q9Y5X4; inhibition of corepressor binding, % at 3.98 µM;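 active = inhibition above the mean of all tested compounds plus 3 SD, cut at about 70% in these data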;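 note: 0% = DMSO with NR2E3 transfected cells and 100% = cells lacking NR2E3 construct; higher means lower luciferase signal from less NR2E3 corepressor binding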
Rev-erbA mod – Rev-erb alpha (human) modulation; activity, % at 10 µM; AID 1259318; Rev-erbα–FITC-DNA binding, fluorescence polarization, 90 min; 0.79% of 370,000 active;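 active = activity above about 14%, limit read from the data; passing the limit was not always enough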;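 note: 0% = DMSO wells with 35 nM protein and 100% = DMSO wells with 750 nM protein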
Target sequence (P20393 whole entry, looked up): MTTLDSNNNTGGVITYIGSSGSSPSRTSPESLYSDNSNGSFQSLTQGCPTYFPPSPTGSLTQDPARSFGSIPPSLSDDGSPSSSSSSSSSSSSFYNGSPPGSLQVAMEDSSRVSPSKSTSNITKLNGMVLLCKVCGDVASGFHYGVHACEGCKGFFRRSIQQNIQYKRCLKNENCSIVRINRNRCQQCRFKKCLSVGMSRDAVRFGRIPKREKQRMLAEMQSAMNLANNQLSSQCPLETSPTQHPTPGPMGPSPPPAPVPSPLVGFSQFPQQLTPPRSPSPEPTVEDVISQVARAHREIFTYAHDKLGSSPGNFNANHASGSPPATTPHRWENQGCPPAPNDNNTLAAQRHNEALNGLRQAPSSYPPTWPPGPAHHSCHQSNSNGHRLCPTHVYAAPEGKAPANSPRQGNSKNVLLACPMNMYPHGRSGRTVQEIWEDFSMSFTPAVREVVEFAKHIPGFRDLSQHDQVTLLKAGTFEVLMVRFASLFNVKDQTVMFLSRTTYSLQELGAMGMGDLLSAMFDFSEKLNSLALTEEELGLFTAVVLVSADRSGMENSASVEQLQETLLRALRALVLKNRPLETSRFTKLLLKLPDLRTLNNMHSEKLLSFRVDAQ
NR2E3 ag confirm – confirmation of human NR2E3 nuclear receptor agonists; shares compounds with NR2E3 ag-1; cell-free NR2E3 corepressor release, TR-FRET, 5 h; activation (reported as inhibition), % at 3.98 µM; 39% of 360 active; in the data active = activation above about 20%
PPARg-NCOR2 ag – counter-screen for NR2E3 agonists: human PPARgamma-NCOR2 interaction agonists; shares compounds with NR2E3 ag-1; AID 504787; TR-FRET PPARg-NCOR2 coregulator interaction, biochemical; 45% of 360 active; inhibition, % at 3.98 µM; in the data active = inhibition above about 20%;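 note: 0% = DMSO vehicle and 100% = wells without protein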
PG9 bind confirm – confirmation of small molecules binding HIV-1 gp120 antibody PG9. inhibition, % at 6.7 µM. AID 651571. 90% of 1,500 active. TR-FRET PG9 antibody binding, biochemical. shares compounds with PG9 binder; in the data active = inhibition above about 9%
PGV04 counter – binds control antibody PGV04 in PG9 binder counter-screen; shares compounds with PG9 binder; TR-FRET PGV04 antibody-gp120 binding, biochemical; inhibition, % at 6.7 µM; 95% of 1,500 active; AID 651604; in the data active = inhibition above about 9.5%
PG9 bind DR – PG9 antibody binding, dose response. shares compounds with PG9 binder. TR-FRET PG9 antibody-gp120 binding inhibition. IC50, µM. 95 tested, under 10 active; in the data active = IC50 below about 10 µM
PGV04 DR counter – counter-screen for PG9 binders: binding to control antibody PGV04; shares compounds with PG9 binder; TR-FRET binding to control antibody PGV04; IC50, µM; 20% of 95 active; AID 651937
PG126 binding DR – binds control antibody PG126 in PG9 counter-screen | shares compounds with PG9 binder | TR-FRET binding to antibody PG126, counterscreen | 20% of 95 active | IC50, µM | AID 651939
NR1D1 mod conf – confirmation of modulators of human Rev-erb alpha DNA binding; 61% of 3,000 active; shares compounds with Rev-erbA mod; AID 1259319; activation, % at 25 µM; Rev-erb alpha FITC-DNA binding, fluorescence polarization, 90 min;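 active = activation at or above a set limit, or at least 3 SD above the negative control mean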;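 note: 0% = 35 nM protein with DMSO and 100% = 750 nM protein high control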
RORg DNA counter – affects RORgamma DNA binding in a Rev-erb alpha counter-screen | purified RORgamma protein-FITC-DNA binding, fluorescence polarization | 8% of 910 active | IC50, µM | AID 1259320 | shares compounds with Rev-erbA mod;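 active = Compounds whose fitted half-maximal concentration for disrupting protein-DNA binding is below 10 micromolar; the record names Rev-erb in its text, so the target is in doubt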
An asterisk follows results filed as active. In the library only some 2% were active in any assay of this set; here they are far more common. Cut-off read from the data, not from the text of the source, unless noted: active = IC50 below about 9 µM; inactive = the rest.

For CC(C)(C)OC(=O)NCCCc1ccc2c(c1)[C@]1(CCC[C@@H](OCc3ccccc3)[C@@H]1NC(=O)CCc1ccccc1)C(=O)N2Cc1ccccc1 the results were Rev-erbA mod 4.7.
For O=C(OC12CCCN(C1)/C(=C/c1ccncc1)C2)c1ccc(Cl)cc1 (centres undefined) the results were Rev-erbA mod -0.2.
Screening CCC(=O)c1cc2c(cc1NC(=O)c1ccc(C)cc1)OCCO2 returned Neddyl block inactive, NR2E3 ag-1 1.6, PG9 binder -1.5, NR2E3 ag-2 -11.3 and Rev-erbA mod 1.0.
Screening O=C(NCC(=O)N1CCCCC1)c1sc2ccccc2c1Cl returned Neddyl block inactive, NR2E3 ag-1 1.9, PG9 binder 2.4, NR2E3 ag-2 -83.8 and Rev-erbA mod 2.3.
Screening COC(=O)c1cc2c(-c3ccccc3)c(C)c3ccccn3c-2c1C(=O)OC returned Neddyl block inactive, NR2E3 ag-1 27.7*, PG9 binder 25.6*, NR2E3 ag-2 -34.7, Rev-erbA mod 3.2, NR2E3 ag confirm 30.4*, PPARg-NCOR2 ag 29.4*, PG9 bind confirm 34.8* and PGV04 counter 52.5*.
`CCCCCC(=O)NC1CCCCN(C)C1=O` (centres undefined) gave PG9 binder 0.9 and Rev-erbA mod -1.2.
For O=C1C=C(O)c2cccc3cccc1c23 the results were Neddyl block inactive, NR2E3 ag-1 23.2*, PG9 binder 48.7*, NR2E3 ag-2 -26.4, Rev-erbA mod 1.1, NR2E3 ag confirm 10.6, PPARg-NCOR2 ag 19.0, PG9 bind confirm 39.1* and PGV04 counter 58.1*.
Cc1ccc(C(=O)C2=C(O)C(=O)N(Cc3cccnc3)C2c2cccc(Oc3ccccc3)c2)o1 (centres undefined) was read as NR2E3 ag-1 51.8*, PG9 binder 48.0*, Rev-erbA mod -3.3, NR2E3 ag confirm 45.4*, PPARg-NCOR2 ag 41.4*, PG9 bind confirm 46.6* and PGV04 counter 53.5*.
Screening COc1ccccc1-c1ccc2c(c1)C(C)(Cc1ccc(Cl)c(Cl)c1)C(=O)N2 (centres undefined) returned Neddyl block inactive, PG9 binder 0.6, NR2E3 ag-2 -30.2 and Rev-erbA mod 6.6.
COC(=O)[C@]12C[C@H](CC(=O)NCCc3ccccc3OC)C(=O)N(Cc3ccco3)C1=C[C@H](C(C)(C)C)O[C@@H]2C was read as Rev-erbA mod -2.4.
`COc1cccc(C2C(C(=O)c3cc4ccccc4o3)=C(O)C(=O)N2c2cc(C)on2)c1` (centres undefined) gave Neddyl block inactive, NR2E3 ag-1 26.8*, PG9 binder 19.6*, NR2E3 ag-2 -28.6, Rev-erbA mod -7.7, NR2E3 ag confirm 26.5*, PPARg-NCOR2 ag 26.4*, PG9 bind confirm 17.4* and PGV04 counter 24.9*.
CCCS(=O)(=O)NC(=O)C1(C)CCN(C(=O)c2ccccc2OC(F)(F)F)C1 (centres undefined) was read as Neddyl block inactive, PG9 binder -1.5, NR2E3 ag-2 13.8 and Rev-erbA mod -7.2.
Screening Cc1ccc(NC(=S)Nc2nc(CC(=O)Nc3ccccc3)cs2)cc1 returned Neddyl block inactive, NR2E3 ag-1 20.4*, PG9 binder 15.9*, NR2E3 ag-2 -12.7, Rev-erbA mod 100.9*, NR2E3 ag confirm 13.4, PPARg-NCOR2 ag 13.3, PG9 bind confirm 10.9*, PGV04 counter 9.7*, PG9 bind DR >67, PGV04 DR counter inactive, PG126 binding DR inactive, NR1D1 mod conf 90.8* and RORg DNA counter >40.
Screening CC(C)CNC(=O)c1cc2nc3c(c(C(F)(F)F)n2n1)CCc1ccccc1-3 returned Neddyl block inactive, NR2E3 ag-1 2.3, PG9 binder 1.2, NR2E3 ag-2 5.6 and Rev-erbA mod 23.3.
Cc1ccc2c(c1)C1CS(=O)(=O)N(CCc3ccccc3)C(=O)N1C2 (centres undefined) was read as Rev-erbA mod -2.9.
CN(c1ccc(Cl)cc1)c1cc(=O)n(C)c2ccccc12 was read as Neddyl block inactive, NR2E3 ag-1 21.2*, PG9 binder 0.8, NR2E3 ag-2 -19.9, Rev-erbA mod 22.4*, NR2E3 ag confirm 2.5, PPARg-NCOR2 ag 4.8 and NR1D1 mod conf 17.6*.
`Cc1c(NC(=O)c2ncn[nH]2)cccc1-c1nc2ccccc2s1` gave Neddyl block inactive, NR2E3 ag-1 19.8*, PG9 binder 27.2*, NR2E3 ag-2 -12.5, Rev-erbA mod 10.4, NR2E3 ag confirm 5.4, PPARg-NCOR2 ag 18.4, PG9 bind confirm 33.2* and PGV04 counter 50.7*.
For CCOC(=O)C1=C(C)NC(C)=C(C(=O)OCC)C1/C=C/c1ccccc1OC the results were NR2E3 ag-1 2.3, PG9 binder -0.5, NR2E3 ag-2 -7.4 and Rev-erbA mod 4.4.
CC(=O)OC1CC(C)(C)N(OC(=O)c2ccccc2)C(C)(C)C1 was read as Neddyl block inactive, NR2E3 ag-1 1.4, PG9 binder 0.9, NR2E3 ag-2 6.1 and Rev-erbA mod 4.4.
For CC(=O)Nc1ccc(NC(=O)C(C)OC(=O)/C(C#N)=C/c2ccc(N(C)C)cc2)cc1 (centres undefined) the results were Neddyl block inactive, NR2E3 ag-1 34.0*, PG9 binder 17.2*, NR2E3 ag-2 -46.4, Rev-erbA mod 18.1*, NR2E3 ag confirm 29.8*, PPARg-NCOR2 ag 30.3*, PG9 bind confirm 19.7*, PGV04 counter 36.5* and NR1D1 mod conf 14.5*.
